# Compounds with a hit are over-represented: about 2.2% of the library has one in this group of screens.
# bCat nuc transl = alters nuclear translocation of beta-catenin in HeLa cells. immunofluorescence imaging. nuclear translocation activity, % at 5 µM. 190,000 compounds, 0.3% hits. AID 1665;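 active means nuclear translocation activity above 50% at 5 µM, with a well cell count of 50 or more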;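 further: per-cell ratio of nuclear to cytoplasmic median beta-catenin stain intensity; plate controls were DMSO negative control for no effect and GSK-3 inhibitor IX positive control for full effect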
#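 Assay system: human HeLa cells, native beta-catenin; doses: 5 µM primary, 0.02–20 µM confirmation; incubation: compound treatment 24 h, 37°C, 5% CO2; technique: fluorescence imaging of beta-catenin antibody stain plus DAPI; measure: % activation, nuclear-to-cytoplasmic median beta-catenin signal ratio per cell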
# Ba/F3 V617F tox = loss of viability in JAK2V617F-driven Ba/F3 cells; Ba/F3 EpoR-JAK2V617F viability, ATP luminescence; inhibition, % at 5.6 µM; 220,000 compounds, 1.1% hits; AID 1446;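 active means inhibition above the campaign mean plus 3 SD over all tested compounds, cut at about 24% in these data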;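 further: cytokine-independent growth of Ba/F3 cells driven by EpoR plus mutant JAK2; 0% = DMSO-treated cells and 100% = JAK inhibitor I control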
# BaF3 tox = parental Ba/F3 viability inhibition as JAK2V617F counter-screen | CellTiter-Glo ATP luminescence | inhibition, % at 5.6 µM | 220,000 compounds, 1.1% hits;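 active means inhibition above a per-campaign cutoff, the mean inhibition of all tested compounds plus 3 SD, cut at about 27% in these data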;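 further: 0% = DMSO wells and 100% = JAK Inhibitor I control wells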
# MT stabilizer = microtubule stabilizers in HeLa cells; HeLa tubulin immunostaining HCS, 24 h; share of cells brighter than vehicle mean+2SD; % tubulin-high responders, % at 10 µM; 200,000 compounds, 0.83% hits; AID 2205;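 active means plate Z-score above 3 for both tubulin-high and condensed-nucleus cell shares, with cell loss under 80%, at 10 µM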;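 further: anti alpha tubulin signal scored within the nucleus-defined area of each cell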
# APP transl inh = APP translation inhibition; AID 1285; inhibition, % at 2 µM; SH-SY5Y APP 5'UTR-luciferase reporter, luminescence; 190,000 compounds, 0.82% hits;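 active means inhibition above a set limit, derived from the sample mean plus 3 SD, cut at about 45% in these data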
# IEC-6 tox = kills IEC-6 intestinal cells in KLF5 counter-screen; IEC-6 cytotoxicity, luminescence viability; inhibition, % at 5 µM; 290,000 compounds, 0.78% hits; in the data active means inhibition above about 22%;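 further: 0% = plate median of test compound wells and 100% = cytotoxic reference compound wells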
# BaF3 parental 2 = counter-screen for JAK2V617F inhibitors: parental Ba/F3 viability inhibitors; shares compounds with Ba/F3 V617F tox; inhibition, % at 5.6 µM; CellTiter-Glo luminescence; cells kept alive by added IL-3; AID 1520; 580 compounds, 31% hits;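 active means cell growth inhibition above the hit limit set in the earlier mutant JAK2 cell screen, cut at about 27% in these data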;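 further: plate controls were DMSO-treated cells for no effect and JAK Inhibitor I control wells for full effect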
# JAK2V617F conf = Ba/F3 EpoR-JAK2V617F viability loss, confirmation; inhibition, % at 5.6 µM; shares compounds with Ba/F3 V617F tox; CellTiter-Glo luminescence; 580 compounds, 66% hits;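 active means mean inhibition above the hit cutoff derived in the earlier primary screen, cut at about 25% in these data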;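 further: 0% = DMSO-treated cells and 100% = JAK inhibitor I control wells; higher means lower luminescence from reduced cell ATP and viability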
# The depositor's hits bear a star; . = not tested or not shown.
SMILES,bCat nuc transl,Ba/F3 V617F tox,BaF3 tox,MT stabilizer,APP transl inh,IEC-6 tox,BaF3 parental 2,JAK2V617F conf
O=C1C=CCC(/C=C/c2ccccc2)O1 (centres undefined),.,46.5*,-0.3,5.0,30.8,1.5,24.2,96.6*
CCCn1c(CC)nc([N+](=O)[O-])c1S(=O)(=O)c1ccccc1,-0.4,49.1*,8.3,1.1,13.8,5.1,-1.6,69.7*
COCCn1c(SCC(=O)NCC2CCCO2)nc2c(c1=O)SCC2 (centres undefined),.,.,.,.,.,5.8,.,.
O=C(CCl)N=c1sccn1Cc1ccc(Cl)cc1Cl,3.6,101.0*,-10.0,3.9,7.9,98.7*,20.6,99.3*
Cc1cc2ncn(CCOc3ccccc3)c2cc1C,2.7,3.2,8.3,2.1,-57.6,-0.4,.,.
Cc1nnc(NS(=O)(=O)c2ccc(Br)cc2)s1,.,.,.,.,.,-4.5,.,.
CN1CCN(C(=S)Nc2ccc(Cl)c(Cl)c2)CC1,.,43.4*,17.5,4.1,21.5,-4.6,22.6,46.2*
Nc1nnc(Sc2ccc(Cl)cc2[N+](=O)[O-])s1,-1.8,64.7*,0.9,5.5,14.9,0.8,-4.5,-10.9
Cc1cc(C(=O)NCC(c2ccco2)N(C)C)ccc1[N+](=O)[O-] (centres undefined),.,.,.,.,.,-4.4,.,.
O=c1cnn([C@@H]2O[C@H](CO)[C@@H](O)[C@H]2O)c(=O)[nH]1,.,36.4*,10.6,3.0,-1.5,16.3,2.9,68.3*
Cn1cccc1/C=N/NC(=O)c1cccnc1,4.3,-2.2,2.4,3.7,3.8,-2.1,.,.
Cc1nc([N+](=O)[O-])c(Sc2nc3ccccc3n2C)n1Cc1ccccc1,-2.5,28.2*,-2.4,6.0,1.4,10.2,5.4,91.5*
Cc1cccc(CCNS(=O)(=O)c2ccc3c(c2)NC(=O)C(C)S3)c1 (centres undefined),.,.,.,.,.,3.2,.,.
CCOC(=S)SCC(=O)Nc1nc(-c2ccc(Br)cc2)cs1,6.3,26.9*,13.8,2.6,32.2,-5.4,71.3*,98.5*
NC(=O)N/N=C/c1ccccc1OCc1cccc2ccccc12,.,.,.,.,.,-4.1,.,.
O=C(Nc1ccc2c(c1)COC2=O)c1ccc(Cl)c(Cl)c1,.,.,.,.,.,2.6,.,.
COc1ccc(CC(=O)N(Cc2ccccc2)c2ccc(C)cc2)cc1OC,.,.,.,.,.,1.2,.,.
O=c1oc(Cc2ccccc2)nc2ccccc12,.,.,.,.,.,-5.1,.,.
O=C(NCCOc1ccc(F)cc1)C1CCC(=O)N(CCc2ccccn2)C1 (centres undefined),.,.,.,.,.,1.1,.,.
COc1ccccc1NC(=O)CCN1C(=O)c2ccccc2S1(=O)=O,0.6,-1.0,8.3,2.2,-9.3,-3.1,.,.
CC1CCN(c2ccccc2NC(=O)c2ccc([N+](=O)[O-])o2)CC1,.,.,.,.,.,4.6,.,.
CC(C)CCNC(=O)C(c1ccco1)N(CCCO)C(=O)Cn1nnc(-c2ccc(F)cc2)n1 (centres undefined),0.4,49.2*,-1.9,2.2,-10.3,-5.7,-7.7,-3.0
COc1ccc(-c2cc3nc(C)n(N)c(=O)c3s2)cc1,-0.1,40.6*,26.5,.,.,17.7,56.1*,39.8*
Oc1ccc(/C=N/N2CCN(C3c4ccccc4-c4ccccc43)CC2)cc1O,-1.4,70.1*,2.1,.,.,-2.1,9.1,89.9*
COCCNC(=O)CN(C(=O)c1ccc(N2CCCC2)nc1)c1ccccc1,1.0,63.6*,9.1,2.2,2.1,0.7,-4.2,-5.2
SMILES,bCat nuc transl,Ba/F3 V617F tox,BaF3 tox,MT stabilizer,APP transl inh,IEC-6 tox,BaF3 parental 2,JAK2V617F conf
CCCCN(CC)Cc1ccc(CNC(=O)Nc2ccc(F)cc2)o1,.,47.9*,15.2,1.0,12.1,9.4,8.2,38.9*
C/C(=N\N=C1\NC(=O)C(Cc2ccccc2)S1)c1ccccc1 (centres undefined),1.5,0.2,5.9,3.7,4.1,1.8,.,.
CN(C)S(=O)(=O)c1ccc(C(=O)N2CC(=O)Nc3ccc(F)cc3C2c2ccc(F)cc2)cc1 (centres undefined),.,.,.,.,.,3.7,.,.
CCOC(=O)c1c(C)sc2c1N(C(=O)CCl)c1cc(Cl)ccc1S2,-0.1,28.0*,10.5,5.4,-1.6,12.6,57.9*,98.9*
O=C(c1nnsc1S(=O)(=O)c1ccc(Cl)cc1)N1CCOCC1,4.9,75.6*,2.8,2.3,38.1,18.6,45.2*,74.8*
O=C1/C(=C/c2ccccc2)Nc2ccccc21,-0.1,-0.7,0.2,2.3,4.3,-3.4,.,.
CCCCn1c(=N)n(CC(=O)c2ccc(Br)s2)c2ccccc21,0.3,71.3*,-3.8,.,.,-1.4,6.2,60.5*
O=C(Nc1ccc(Cl)cc1)/C(=C/c1cccc(O)c1)c1nc2ccccc2s1,3.0,68.3*,-2.5,38.7,30.4,3.5,19.6,98.3*
O=C(Nn1c(-c2ccc(F)cc2)nc2ccccc2c1=O)c1cccnc1,1.2,65.6*,1.1,2.6,-17.6,4.5,-5.0,14.4
Cc1ccc(-c2nnc(SCC(=O)N/N=C/c3ccc(C(=O)O)cc3)n2C2CCCCC2)cc1,.,.,.,.,.,-9.4,.,.
CNC(=O)c1nnsc1S(=O)(=O)c1ccc(Cl)cc1,-1.0,91.1*,8.4,2.7,94.9*,47.6*,68.3*,97.9*
CN1/C(=C\C(=O)CSc2nnc(NCc3ccccc3)s2)C(C)(C)c2ccccc21,6.9,32.7*,22.8,4.4,0.8,10.1,5.3,21.1
Cc1cc(/C=N/Nc2nc(N3CCOCC3)nc(N3CCOCC3)n2)c(C)n1-c1ccccc1,0.0,-3.0,5.5,3.1,17.1,-3.4,.,.
COc1ccc(S(=O)(=O)NCCCn2ccnc2)cc1C(C)(C)C,.,.,.,.,.,-4.8,.,.
Cc1ccc(C)c(-c2nc3ccc(N)cc3[nH]2)c1,.,32.5*,25.7,8.3,3.1,6.8,34.6*,54.1*
Cc1ccccc1CN1[C@@H]2c3ccccc3C[C@@H]2OCCS1(=O)=O,.,.,.,.,.,-3.8,.,.
Fc1ccc(N2CCN(Cc3ccccn3)CC2)cc1,-1.2,63.2*,-0.7,7.7,-4.5,-1.7,-4.7,-7.2
CC1CCC(C(C)C)C(OC(=O)CSc2nnc(N)s2)C1 (centres undefined),-1.7,-2.8,2.8,2.3,-5.3,-1.4,.,.
COc1ccc(Cl)cc1S(=O)(=O)NCc1ccncc1,.,.,.,.,.,-0.9,.,.
COc1ccc(S(=O)(=O)Nc2ccccc2C(F)(F)F)cc1,0.6,-2.6,2.3,3.3,-25.8,2.1,.,.
COc1cc(NCc2ccccc2O)c2ncccc2c1,-0.1,-0.8,1.8,.,.,7.4,.,.
